Source: PubChem (several laboratories)
Ecoli tolC – growth inhibitors of E. coli tolC mutant, primary screen, strain BW25113 ΔtolC::kan, 384-well; growth inhibition, % at 10 µM (by protocol); OD615; actives 2.2% (n = 65,000); AID 573, 2007;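 active means growth inhibition at or above a cutoff equal to the mean over every tested compound plus 3 SD, cut at about 60% in these data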;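 further: growth measured after 20 h incubation at 37 °C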
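Test system: tolC-deleted E. coli BW25113 | Medium: LB with kanamycin 50 µg/mL | Compound dosing: Single concentration, 10 µM final per compound | Schedule: 37 °C, 20 h exposure | Measured by: OD at 615 nm | Evaluation: Percent growth inhibition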
BAP1 block – inhibitors of BAP1 deubiquitinase, primary screen, biochemical, Ub-AMC fluorescence, kinetic; Ubiquitin carboxyl-terminal hydrolase BAP1 (Homo sapiens), Q92560; actives 0.48% (n = 72,000); AID 436, 2006; recombinant BAP1, Ub-AMC hydrolysis fluorescence kinetic; active compounds read low; calls only at 20 µM;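 active means activity remaining at or below 50% of control, provided the compound also passes the data quality filters; inactive means the rest, including low values that fail the filters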;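 further: 100% = DMSO wells rate and 0% = substrate alone blank rate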
MMP13 inh – human MMP13 inhibitors, primary screen, biochemical, FRET peptide cleavage; actives 0.07% (n = 65,000); inhibition, % at 4 µM; Collagenase 3 (Homo sapiens), P45452; MMP-13 fTHP FRET cleavage, Mca fluorescence;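 active means inhibition above the mean of compound-free control plate wells plus 3 SD, cut at about 14% in these data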;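 further: 0% = DMSO wells and 100% = wells with reference MMP-13 inhibitor after basal subtraction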
AP complement – alternative complement pathway inhibitors, primary screen, biochemical, ELISA, human serum, orthogonally pooled compounds. LPS-coated ELISA, C3 deposition; tested in compound mixtures. actives 0.08% (n = 62,000). inhibition, % at 5 µM;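 active means inhibition above 30% in each of the two pooled mixtures holding the compound, so the lower value exceeds 30%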;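 further: 0% = serum in Mg-EGTA without compound and 100% = EDTA serum blank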
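Test system – human serum alternative complement pathway, C3 deposition on LPS-coated wells · Buffer or medium – diluted human serum in Mg2+-EGTA GVB++ · Compound dosing – 5 µM each compound, pools of ten, 50 µM per pool · Schedule – 1 h serum-compound exposure at 37 °C · Measured by – Anti-C3 ELISA, OD 450 nm · Read-out basis – percent inhibition of C3 deposition onto LPS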
E coli RNAP – E. coli RNAP inhibitors, biochemical; DNA-directed RNA polymerase subunit beta (Escherichia coli (strain K12)), P0A8V2; E. coli RNA polymerase, fluorescence transcription assay; inhibition, %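 (tested at 10 µM)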; actives 0.2% (n = 62,000); in the data active means inhibition above about 20%;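 further: 0% = enzyme without compound and 100% = no enzyme blank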
Target sequence (P0A8V2 whole entry, looked up): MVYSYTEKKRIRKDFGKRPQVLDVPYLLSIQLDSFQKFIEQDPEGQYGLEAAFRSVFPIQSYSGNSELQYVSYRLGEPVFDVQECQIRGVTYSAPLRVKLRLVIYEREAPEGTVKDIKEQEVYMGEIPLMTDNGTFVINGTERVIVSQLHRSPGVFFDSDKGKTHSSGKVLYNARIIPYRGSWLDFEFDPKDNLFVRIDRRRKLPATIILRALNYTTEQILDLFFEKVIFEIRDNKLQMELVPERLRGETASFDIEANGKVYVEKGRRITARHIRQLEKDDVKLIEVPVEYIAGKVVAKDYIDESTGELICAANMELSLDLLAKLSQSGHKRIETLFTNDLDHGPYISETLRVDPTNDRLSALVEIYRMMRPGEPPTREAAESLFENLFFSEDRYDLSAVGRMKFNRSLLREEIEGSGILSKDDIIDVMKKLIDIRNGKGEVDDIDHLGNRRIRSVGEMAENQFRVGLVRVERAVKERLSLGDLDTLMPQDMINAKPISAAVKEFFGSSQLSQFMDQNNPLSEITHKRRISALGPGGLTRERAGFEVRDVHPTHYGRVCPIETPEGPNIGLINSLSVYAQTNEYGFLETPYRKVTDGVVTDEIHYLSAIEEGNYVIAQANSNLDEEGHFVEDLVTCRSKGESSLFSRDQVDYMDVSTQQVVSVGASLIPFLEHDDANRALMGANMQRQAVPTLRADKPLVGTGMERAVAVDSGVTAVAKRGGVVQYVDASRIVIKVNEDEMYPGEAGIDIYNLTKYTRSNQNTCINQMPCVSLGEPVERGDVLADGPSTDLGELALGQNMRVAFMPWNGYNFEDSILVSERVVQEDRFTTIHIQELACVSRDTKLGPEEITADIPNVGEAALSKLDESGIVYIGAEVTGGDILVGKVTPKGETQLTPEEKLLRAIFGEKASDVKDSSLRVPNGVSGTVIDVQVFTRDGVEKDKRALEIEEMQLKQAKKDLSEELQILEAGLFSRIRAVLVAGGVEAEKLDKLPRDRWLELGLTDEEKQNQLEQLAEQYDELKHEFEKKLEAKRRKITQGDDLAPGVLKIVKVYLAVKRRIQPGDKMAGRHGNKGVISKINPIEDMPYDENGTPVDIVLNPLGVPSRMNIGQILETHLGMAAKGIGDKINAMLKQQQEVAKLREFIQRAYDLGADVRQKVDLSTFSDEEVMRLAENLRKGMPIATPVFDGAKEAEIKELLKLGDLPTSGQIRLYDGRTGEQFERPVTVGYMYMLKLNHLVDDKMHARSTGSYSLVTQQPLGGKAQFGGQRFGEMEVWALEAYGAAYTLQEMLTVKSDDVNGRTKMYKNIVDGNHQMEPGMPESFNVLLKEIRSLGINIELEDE
E coli WT exp – growth inhibitors of wild-type E. coli, primary screen, strain BW25113, expanded library, OD600; growth inhibition, % at 100 µM; OD600 absorbance; actives 0.15% (n = 98,000);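 active means growth inhibition above about 50% at one test dose, limit read from the data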;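 further: growth measured after 20 h incubation at 37 °C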
* marks the source's active call; other numbers are inactive results; i = inactive; / = not tested or not shown; + = active, no number. Shown is part of a subset that was picked to be rich in hits.

SMILES | Ecoli tolC | BAP1 block | MMP13 inh | AP complement | E coli RNAP | E coli WT exp
COc1ccc(C)cc1NC(=O)CSc1nnc(COc2ccccc2)n1Cc1ccco1 | 76* | i | -1 | 11 | / | -13
CCCNCC1COc2ccccc2O1 (centres undefined) | / | / | / | / | / | 1
Cc1csc2ncc(C(=O)Nc3ccccc3F)c(=O)n12 | 11 | i | 2 | 11 | 2 | /
CC(C)(C)C(=O)/C=C(\N)c1ccncc1 | -17 | i | -3 | 40* | 9 | 1
O=C(Nc1ccc(Cl)c(C(F)(F)F)c1)c1ccco1 | 98* | i | 6 | 4 | -2 | 30
COC(=O)C1=C(C)NC(=O)NC1c1ccc(OCc2ccccc2)c(OC)c1 (centres undefined) | / | i | / | / | / | /
COc1cc2cc(C(c3nnnn3C3CCCCC3)N(C)C3CCCCC3)c(=O)[nH]c2cc1OC (centres undefined) | 75* | / | -32 | -7 | 3 | -8
Cc1noc(C)c1S(=O)(=O)Nc1ccc(C(=O)N2CCN(c3cccc(Cl)c3)CC2)cc1 | / | / | / | / | / | 0
Cc1cc(Nc2ccccc2)nc(-c2ccccc2O)n1 | 100* | i | -3 | 20 | 2 | 4
O=C(CSc1nc2ccccc2o1)Nc1nc2c(s1)CCCC2 | 63* | i | 6 | 16 | / | /
COc1cccc(C(=O)Nc2nnc(-c3ccc(Cl)cc3)o2)c1 | 100* | i | 4 | 19 | -2 | /
COc1ccc(Oc2cn[nH]c2-c2ccc(O)cc2O)cc1 | 94* | i | 3 | 2 | 9 | 22
O=S(=O)(Nc1nc2ccccc2nc1NCc1ccco1)c1ccc(Cl)cc1 | 96* | i | -4 | 2 | 8 | -5
CCCCN(CCCC)S(=O)(=O)c1ccc(C(=O)Nc2nnc(COC)o2)cc1 | 97* | i | -2 | 11 | 6 | 5
CC(C)c1nnc(NC(=O)c2c(O)c3cccc4c3n(c2=O)CCC4)s1 | 100* | / | 3 | -13 | -3 | -2
COc1ccc(N2CCN(Cc3nc(N)nc(Nc4ccc(C)c(Cl)c4)n3)CC2)cc1 | 32 | i | 3 | 1 | 7 | 1
CN1C(=O)c2ccc(C(=O)NC3CCCCC3)cc2C1=O | -27 | i | 5 | 41* | 6 | 0
COCc1cc(CN2CCCC2)c(O)c2ncccc12 | 10 | i | 2 | -8 | -1 | 34
O=C(Nc1nc(-c2ccccn2)cs1)c1ccc(Cl)s1 | 100* | i | 2 | 21 | 0 | 11
CCOC(=O)c1ccccc1NC(=O)c1cccc(F)c1 | / | / | / | / | / | 0
N#Cc1nc(-c2ccc(OCc3ccccc3Cl)cc2)oc1NCCCn1ccnc1 | 100* | i | -7 | 8 | 7 | 11
COc1c(N2CCNC(C)C2)c(F)cc2c(=O)c(C(=O)O)cn(C3CC3)c12 (centres undefined) | 97* | / | -57 | -5 | -8 | /
CCC(C)c1ccc(O)c(N)c1 (centres undefined) | -4 | i | 6 | 14 | 28* | 27
Clc1ccc(OCCCc2nc(-c3cccnc3)no2)c(Cl)c1 | 95* | i | 1 | -8 | 16 | 9
CCc1ccccc1NC(=O)c1cnn2c1NC(c1cc(OC)c(OC)c(OC)c1)CC2C(F)(F)F (centres undefined) | / | i | / | / | / | /
SMILES | Ecoli tolC | BAP1 block | MMP13 inh | AP complement | E coli RNAP | E coli WT exp
Cc1cccc(N2CCN(C(=O)c3ccc(NS(=O)(=O)c4c(C)noc4C)cc3)CC2)c1C | 84* | i | -1 | 4 | -17 | -12
CC(C)Oc1ccc(C2CC(=O)NC3=C2C(=O)CCC3)cc1 (centres undefined) | -14 | i | 0 | 8 | 22* | -2
O=C(Nc1cccc(Br)c1)c1cc2ccccc2o1 | 100* | i | 4 | 16 | -3 | 4
N#Cc1nc(COc2ccc(Br)cc2)oc1NCCCn1ccnc1 | 97* | i | 2 | -4 | 4 | 38
CCOC(=O)C1CCCN(c2nc3ccccc3nc2C(C#N)C(=O)OCCOC)C1 (centres undefined) | 8 | i | 2 | / | 9 | -7
Cc1ccc(-c2noc(CCC(=O)N3CCN(c4cccc(C(F)(F)F)c4)CC3)n2)cc1 | 64* | i | 0 | -3 | 6 | -1
CCc1ccc(NC(=O)CSc2nnc(COc3ccc4c(c3)CCCC4)o2)cc1 | / | / | / | / | / | -11
O=C(CN(C(=O)CNC(=O)c1ccco1)c1ccc(Cl)c(Cl)c1)NC1CCCCC1 | 72* | i | 0 | 1 | 4 | 9
Cc1cccc(N2CCN(C(=O)C34CC5CC(CC(C5)C3)C4)CC2)c1C | 63* | i | 1 | 8 | 6 | -6
COc1ccc(C(=O)N2c3ccccc3C(N(C(C)=O)c3ccccc3)CC2C)cc1 (centres undefined) | / | i | / | / | / | /
COc1ccc(CCNC(=O)CCSc2nc(-c3ccco3)cc(C(F)(F)F)n2)cc1 | 8 | i | 2 | 3 | 8 | -12
COc1ccc(-c2noc(Cc3ccc(Cl)cc3)n2)cc1OC | 63* | / | / | 0 | 7 | -12
O=C(NCc1ccc2c(c1)OCO2)c1cccnc1 | -29 | i | 6 | 6 | 6 | -4
c1ccc(-c2cccc(-c3ccccn3)n2)nc1 | 73* | i | 6 | 12 | -6 | 68*
COc1ccc2c(-c3ccccc3)cc(N3CCOCC3)nc2c1 | 100* | / | -35 | 15 | -3 | -14
OCc1cn(-c2ccccc2)nc1-c1ccc(-c2nn(-c3ccccc3)cc2CO)cc1 | 3 | / | -16 | 9 | 5 | -6
CCCOc1ccc(C(=O)CCN2CCOCC2)cc1 | / | i | / | / | / | /
Cc1onc(-c2ccccc2Cl)c1C(=O)Nc1c2c(nn1-c1ccc([N+](=O)[O-])cc1)CSC2 | / | i | / | / | / | /
C=C(C)COc1ccc(-c2[nH]ncc2-c2ccccc2)c(O)c1 | / | / | / | / | / | 26
COc1ccc(-c2n[nH]c(C(F)(F)F)c2-c2cc3ccccc3o2)c(O)c1 | 100* | / | -52 | 7 | 7 | 17
CCc1ccccc1NS(=O)(=O)c1ccc(SC)cc1 | 73* | i | -7 | 20 | 4 | 9
CCC(C(=O)Nc1cccc([N+](=O)[O-])c1)(C(F)(F)F)C(F)(F)F | / | i | / | / | / | /
Cn1c(=O)[nH]c(=O)c2c1nc(SCC(=O)c1ccc(Cl)cc1)n2CCc1ccccc1 | / | i | / | / | / | /
